≈ marks a conversion by molar mass, not a printed value. Values belong to the compound of their own block, whether it stands above or below them. Calls of active or inactive are those of the source. The calls are words filed in the database; no cut-off is given here.
Tests used:
Topoisomerase IV = Topoisomerase IV (Staphylococcus aureus, UniProt P0C1S7+P0C1U9); test: Inhibition of Staphylococcus aureus topoisomerase IV decatenation activity using kDNA as substrate by ethidium bromide/bromophenol blue staining based agarose gel electrophoresis analysis; type: protein-complex assay
Staphylococcus aureus [1] = test: Antibacterial activity against Staphylococcus aureus harbouring GyrA D83N mutant by CLSI method; type: functional
Staphylococcus aureus [2] = test: Antibacterial activity against Staphylococcus aureus ATCC 29213 by CLSI method; type: functional
Staphylococcus aureus [3] = test: Antibacterial activity against Staphylococcus aureus 3527 by CLSI method; type: functional
DNA gyrase = DNA gyrase (Staphylococcus aureus, UniProt P0A0K8+P20831); test: Inhibition of Staphylococcus aureus Gyrase supercoiling activity assessed as reduction in supercoiling pBR322 DNA by measuring relaxation by bromophenol blue staining based TAE gel method; type: protein-complex assay
[4] = Growth inhibition of human K/VP.5 cells incubated for 48 hrs by NBTI cell counting analysis; type: functional; settings: K562, 48 h
Staphylococcus aureus [5] = test: Antibacterial activity against methicillin-resistant Staphylococcus aureus USA300 by CLSI method; type: functional
Staphylococcus aureus [6] = test: Antibacterial activity against cystic fibrosis isolate Staphylococcus aureus by CLSI method; type: functional
K562 = test: Growth inhibition of log-phase human K562 cells incubated for 48 hrs by NBTI cell counting analysis; type: functional, cell-based
[7] = target: T1, DNA gyrase (Staphylococcus aureus) (UniProt P0A0K8+P20831); test: Inhibition of Staphylococcus aureus DNA Gyrase assessed as reduction in supercoiling pBR322 DNA by measuring induction of single strand breaks at 100 uM by ethidium bromide staining based agarose gel electrophoresis; type: protein-complex assay
[8] = target: T1, DNA gyrase (Staphylococcus aureus); test: Inhibition of Staphylococcus aureus DNA Gyrase assessed as reduction in supercoiling pBR322 DNA by measuring induction of double strand breaks at 200 uM by ethidium bromide staining based agarose gel electrophoresis; type: protein-complex assay
Streptococcus pyogenes = test: Antibacterial activity against Streptococcus pyogenes isolates by CLSI method; type: functional
[9] = Metabolic stability in CD1 mouse liver microsomes assessed as intrinsic clearance at 2 uM measured up to 120 mins by LC-MS/MS analysis; type: ADME, Microsome; settings: 2 h
[10] = Metabolic stability in CD1 mouse liver microsomes assessed as half life at 2 uM measured up to 120 mins by LC-MS/MS analysis; type: ADME, Microsome
[11] = target: Voltage-gated inwardly rectifying potassium channel KCNH2 (Homo sapiens, UniProt Q12809); test: Inhibition of human ERG
How it was run: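 hERG channel inhibition was measured on the IonWorks Barracuda automated patch system. IC50 came from eight-point concentration–response curves with four replicates per concentration.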

Sequence of Voltage-gated inwardly rectifying potassium channel KCNH2 (Q12809 whole entry): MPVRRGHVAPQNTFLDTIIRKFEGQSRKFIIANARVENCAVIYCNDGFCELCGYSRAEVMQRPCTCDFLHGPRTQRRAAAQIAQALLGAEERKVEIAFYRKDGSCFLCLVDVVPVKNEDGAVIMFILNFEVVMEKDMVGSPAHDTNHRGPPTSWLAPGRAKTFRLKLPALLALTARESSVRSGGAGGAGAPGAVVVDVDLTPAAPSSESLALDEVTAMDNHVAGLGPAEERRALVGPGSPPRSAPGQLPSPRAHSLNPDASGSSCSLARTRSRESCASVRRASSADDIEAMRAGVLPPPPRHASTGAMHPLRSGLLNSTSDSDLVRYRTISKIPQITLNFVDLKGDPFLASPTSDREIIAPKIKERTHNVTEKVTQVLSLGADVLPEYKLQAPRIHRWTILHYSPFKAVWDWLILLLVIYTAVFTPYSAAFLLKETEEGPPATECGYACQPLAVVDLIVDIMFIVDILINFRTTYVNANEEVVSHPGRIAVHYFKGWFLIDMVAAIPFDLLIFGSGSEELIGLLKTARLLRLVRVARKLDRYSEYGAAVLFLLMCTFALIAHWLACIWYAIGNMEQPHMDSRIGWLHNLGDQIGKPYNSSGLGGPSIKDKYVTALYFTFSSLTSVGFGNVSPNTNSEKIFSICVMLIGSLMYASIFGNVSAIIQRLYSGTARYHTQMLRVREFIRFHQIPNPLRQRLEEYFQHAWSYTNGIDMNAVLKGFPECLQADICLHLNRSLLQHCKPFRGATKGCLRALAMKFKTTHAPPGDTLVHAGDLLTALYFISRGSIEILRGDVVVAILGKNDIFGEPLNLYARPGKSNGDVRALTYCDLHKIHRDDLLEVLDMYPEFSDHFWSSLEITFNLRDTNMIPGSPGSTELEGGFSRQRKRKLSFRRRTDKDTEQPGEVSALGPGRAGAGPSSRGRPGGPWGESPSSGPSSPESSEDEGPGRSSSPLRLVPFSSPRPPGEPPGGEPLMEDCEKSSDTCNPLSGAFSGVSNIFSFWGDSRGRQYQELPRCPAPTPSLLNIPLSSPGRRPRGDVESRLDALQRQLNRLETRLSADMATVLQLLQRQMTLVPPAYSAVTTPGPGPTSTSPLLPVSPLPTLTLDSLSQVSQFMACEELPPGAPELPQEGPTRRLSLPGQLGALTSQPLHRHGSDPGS

Structure (SMILES): COc1ccc2ncc(F)c(C(O)C[C@H]3OC[C@H](NCc4ccc5c(n4)NC(=O)CS5)CO3)c2n1 (mixture of isomers)
IC50 (Topoisomerase IV): 2800 nM
MIC (Staphylococcus aureus [1]): 2 µg/mL (≈ 3.99 µM)
MIC (Staphylococcus aureus [2]): ≤ 0.25 µg/mL
MIC (Staphylococcus aureus [3]): ≤ 0.25 µg/mL
IC50 (DNA gyrase): 54 nM
IC50 [4]: > 50000 nM
MIC (Staphylococcus aureus [5]): 0.125 µg/mL (≈ 0.249 µM)
MIC (Staphylococcus aureus [6]): 0.25 µg/mL (≈ 0.498 µM)
IC50 (K562; Homo sapiens, K562, 48 h, read-out: IC50): 52100 nM

Structure (SMILES): COc1ccc2ncc(F)c(C(O)C[C@H]3OC[C@H](NCc4ccc5c(n4)NC(=O)CO5)CO3)c2c1 (mixture of isomers)
IC50 (Topoisomerase IV): 2600 nM
MIC (Staphylococcus aureus [1]): 4 µg/mL (≈ 8.26 µM)
MIC (Staphylococcus aureus [2]): 0.5 µg/mL (≈ 1.03 µM)
MIC (Staphylococcus aureus [3]): ≤ 0.5 µg/mL
IC50 (DNA gyrase): 520 nM
IC50 [4]: > 50000 nM
MIC (Staphylococcus aureus [5]): 0.25 µg/mL (≈ 0.516 µM)
MIC (Staphylococcus aureus [6]): 0.5 µg/mL (≈ 1.03 µM)
IC50 (K562; k562): Not Active

Structure (SMILES): O=c1ccc2ncc(=O)n3c2n1C[C@H]3CN1CCC(NCc2cc3c(cn2)OCCC3)CC1 [GEPOTIDACIN]
Activity [7]: Active
MIC (Staphylococcus aureus [1]): 8 µg/mL (≈ 17.8 µM)
MIC (Staphylococcus aureus [2]): 0.25 µg/mL (≈ 0.557 µM)
MIC (Staphylococcus aureus [3]): 0.25 µg/mL (≈ 0.557 µM)
Activity [8]: Active
MIC (Staphylococcus aureus [5]): 0.25 µg/mL (≈ 0.557 µM)
MIC (Staphylococcus aureus [6]): 0.25 µg/mL (≈ 0.557 µM)

MIC50 (Streptococcus pyogenes): 8 µg/mL
MIC90 (Streptococcus pyogenes): 64 µg/mL
Structure (SMILES): C[C@H]1COc2c(N3CCN(C)CC3)c(F)cc3c(=O)c(C(=O)O)cn1c23.C[C@H]1COc2c(N3CCN(C)CC3)c(F)cc3c(=O)c(C(=O)O)cn1c23.O [LEVOFLOXACIN]

intrinsic clearance (CLint) [9]: 1940 µL/min/mg
half-life at 2 µM [10]: 2.81 min
Structure (SMILES): COc1ccc2nccc(CCN3CCC(NCc4ccc5c(c4)OCCO5)CC3)c2c1

intrinsic clearance (CLint) [9]: 2240 µL/min/mg
half-life at 2 µM [10]: 2.43 min
Structure (SMILES): COc1ccc2ncc(F)c(CC[C@H]3OC[C@H](NCc4ccc5c(c4)OCCO5)CO3)c2n1
IC50 [11]: 23000 nM

Activity [7]: Active
Activity [8]: Active
Structure (SMILES): O=C(O)c1cn(C2CC2)c2cc(N3CCNCC3)c(F)cc2c1=O
